Screens deposited in PubChem by several laboratories.
Most compounds without a hit are left out; they make up all but 2.1% or so of the library.
Apaf-1 inh – blocks human Apaf-1 apoptosome activity; O14727; reconstituted apoptosome caspase-3 activity, DEVD-Rh110 fluorescence; inhibition, % at 20 µM; 330,000 tested, 0.71% active; AID 489030; active means inhibition of at least 40% at 20 µM;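 further: plate controls were DMSO wells for no effect and DEVD-CHO caspase inhibitor wells for full effect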
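Material: reconstituted apoptosome with Apaf-1, cytochrome c, caspase-9, procaspase-3, dATP / Buffer or medium: pH 7.5 Hepes buffer with CHAPS, BSA, DTT / Also added: cytochrome c with DEVD-Rh110 / Schedule: compound with Apaf-1, dATP, procaspase-3 30 min, then 50 min reaction, room temperature / Technique: rhodamine 110 fluorescence at Ex 480/Em 540 nm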
PP1 inh – counter-screen for PP5 inhibitors: inhibitors of human PP1-alpha. P62136. purified PP1alpha, OMFP fluorescence. inhibition, % at 6.7 µM. 320,000 tested, 0.9% active. AID 2235;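 active means inhibition above the mean inhibition of all tested compounds plus 3 SD, computed separately for each screening campaign, cut at about 15% in these data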
PP5 inh – blocks human protein phosphatase 5 activity; inhibition, % at 6.7 µM; P53041; 320,000 tested, 0.18% active; AID 1987; purified PP5c, OMFP substrate fluorescence;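 active means inhibition above the campaign's mean inhibition across all tested compounds plus 3 SD, cut at about 9.5% in these data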;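 further: 0% = DMSO only and 100% = 100 µM cantharidin control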
TDP2 absorb – TDP2 (human) inhibition, absorbance primary screen; recombinant TDP2, T5PNP hydrolysis, p-nitrophenol absorbance 415 nm; O95551; 370,000 tested, 0.34% active; inhibition, % at 12.8 µM; AID 720702;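 active means inhibition above the mean of all tested compounds plus 3 SD, set per campaign, cut at about 25% in these data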;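 further: 0% = DMSO with enzyme and 100% = buffer with substrate but no TDP2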
Target sequence (O95551 whole entry, looked up): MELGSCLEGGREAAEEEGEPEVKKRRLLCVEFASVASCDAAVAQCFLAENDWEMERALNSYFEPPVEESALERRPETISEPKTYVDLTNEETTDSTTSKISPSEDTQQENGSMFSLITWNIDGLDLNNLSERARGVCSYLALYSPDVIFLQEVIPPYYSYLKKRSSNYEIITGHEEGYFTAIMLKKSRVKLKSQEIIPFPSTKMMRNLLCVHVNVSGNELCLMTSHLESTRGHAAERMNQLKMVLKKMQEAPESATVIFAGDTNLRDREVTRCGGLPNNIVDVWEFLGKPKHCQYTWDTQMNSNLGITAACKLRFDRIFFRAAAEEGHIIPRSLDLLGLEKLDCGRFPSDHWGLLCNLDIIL
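Read-out basis: percent inhibition. System: recombinant human TDP2. Buffer or medium: Mg2+-containing Tris-HCl buffer, pH 7.5. Repeats: single replicate. Timing: reaction 2 h, 37 °C. Benchmarks: high control without enzyme, low control DMSO plus TDP2. Probe or stimulus: 5 mM T5PNP. Doses: 12.8 µM only. Measured by: epi absorbance of p-nitrophenol freed from T5PNP by hydrolysis.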
GSTO1 counter – counter-screen for RBBP9 inhibitors: inhibitors of human GSTO1. inhibition, % at 5.96 µM. recombinant GSTO1, activity-based probe fluorescence polarization. P78417. 300,000 tested, 1.1% active;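 active means inhibition above the campaign mean inhibition plus 3 SD, cut at about 35% in these data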;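 further: 0% = GSTO1-1 with DMSO and 100% = wells lacking GSTO1-1 enzyme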
Target sequence (P78417 whole entry, looked up): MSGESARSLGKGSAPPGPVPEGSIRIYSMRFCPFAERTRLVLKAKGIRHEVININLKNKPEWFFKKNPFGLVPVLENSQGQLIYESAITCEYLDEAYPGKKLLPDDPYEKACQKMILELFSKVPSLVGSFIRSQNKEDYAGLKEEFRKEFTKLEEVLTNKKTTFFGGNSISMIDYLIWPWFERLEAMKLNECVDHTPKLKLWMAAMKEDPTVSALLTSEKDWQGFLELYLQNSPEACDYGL
The depositor's hits bear a star; nt = not tested or not shown; ! = a repeat was not active.

SMILES	Apaf-1 inh	PP1 inh	PP5 inh	TDP2 absorb	GSTO1 counter
Oc1c(Br)cc(Br)cc1/C=N/NC(=S)N[C@H]1CC2C=CC1C2 (some centres undefined)	26.6	16.6*	3.3	-23.9	-11.1
Cc1ccc2c(c1)C(CS(=O)(=O)NCCc1ccccc1)NC2 (centres undefined)	nt	nt	nt	4.7	nt
CCc1ccc(Nc2n[n+](-c3ccccc3)c(-c3ccc(SC)cc3)s2)cc1	22.7	6.9	-1.0	-13.4	-7.1
CCCNC(=O)Cn1c(=O)/c(=C\c2ccc(-c3cccc([N+](=O)[O-])c3)o2)s/c1=C\C(=O)C(C)(C)C	14.7	15.9*	2.1	4.7	-1.3
O=C(Nc1cccc(-c2nc3ccccc3[nH]2)c1)c1cccc(NC(=O)c2ccco2)c1	-23.6	16.0*	3.2	-0.6	-19.3
C#CCNC(=O)C[C@H]1C(=O)N(CC=C)C2=CCCC[C@@]21C(=O)OCC	nt	nt	nt	3.7	nt
CCC(Sc1nc2ccccc2o1)C(=O)O (centres undefined)	-7.9	-1.8	-1.4	-9.1	2.9
CCOC(=O)C1=C(C)c2ccccc2OC1(CC)C(=O)OCC (centres undefined)	13.3	nt	nt	-1.2	nt
Cc1ccc(C)c(-c2nnc(NC(=O)CCS(=O)(=O)c3ccccc3)o2)c1	0.7	4.3	0.0	-6.3	0.7
CSc1ccc(-c2sc(Nc3cccc4ccccc34)n[n+]2-c2ccccc2)cc1	4.5	14.0	1.8	5.0	37.0*
CCOC(=O)N1CCN(CCC(=O)Nc2cccc(Br)c2)CC1	1.9	17.5*!	-0.4	4.9	-4.4
O=C(NC1CCCC1)C(c1ccc(F)cc1)N(Cc1ccccc1Cl)C(=O)CCl (centres undefined)	0.1	-1.0	-0.3	4.4	72.1*
COc1cccc(CNC(=O)[C@H]2CCCN2C(=O)[C@H]2CCCN2C(=O)c2ccc(F)cc2F)c1	nt	nt	nt	-1.3	nt
COC(=O)[C@@H]1[C@H](O[Si](C)(C)C(C)(C)C)[C@H]2O[C@H]2C[C@H]1S(=O)(=O)c1ccccc1	nt	nt	nt	-10.5	nt
CCN(CC)CCNC(=O)c1ccc2c(c1NCCO)C(=O)c1ccccc1C2=O	54.1*	-1.6	0.1	15.9	24.9
COc1cc(/C=N/NC(=O)Nc2ccccc2)ccc1OC(C)=O	1.8	-4.2	0.4	5.1	2.0
CC(=O)CC[C@H]1CC[C@]2(CCCN(S(C)(=O)=O)C2)O1	nt	nt	nt	4.7	nt
O=C(CCc1ccccc1)N[C@H]1[C@H](OCc2ccccc2)CCC[C@@]12C(=O)N(Cc1ccccc1)c1ccccc12	nt	nt	nt	6.0	nt
O=c1cc(N=Nc2ccc(Cl)cc2)[nH]c(=O)[nH]1	nt	1.1	-1.9	11.7	47.3*
O=C(N/N=C/c1ccc(-c2ccc(Br)cc2)o1)c1ccc2c(c1)OCO2	16.4	15.6*	4.7	5.2	5.4
O=c1[nH]cc(N=Cc2cc(Cl)cc(Cl)c2O)c(=O)[nH]1	13.1	-1.8	-0.9	9.3	42.2*
COC(=O)[C@]12C[C@H](CC(=O)N3CCSCC3)C(=O)N(Cc3ccccc3)C1=C[C@H](C1CCCC1)O[C@@H]2C	nt	nt	nt	0.8	nt
O=c1ccc2ccccc2c2ccccc12	nt	nt	nt	3.6	nt
O=C1c2cccc3cccc(c23)C(=O)C1(O)O	-3.8	-4.6	1.5	2.2	62.8*
O=C(/C=C/c1ccccc1)c1cc(Br)ccc(=O)c1O	11.0	16.8*	2.5	-2.7	19.6
SMILES	Apaf-1 inh	PP1 inh	PP5 inh	TDP2 absorb	GSTO1 counter
O=C(CCC1CCCC1)Nc1cc(C(F)(F)F)ccc1N1CCOCC1	21.4	17.0*	2.6	1.9	11.9
O=C(CCCN1C(=O)/C(=C/c2ccccc2)SC1=S)Nc1ccc(C(=O)O)c(O)c1	10.2	7.6	5.4	0.5	25.1
CS(=O)c1nc(-c2ccc(Br)cc2)cc(-c2ccccc2)c1C#N (centres undefined)	55.4*	-2.3	2.6	5.1	-17.8
C=CCN1C(=O)[C@H](CC(=O)N2CCCCC2)[C@@]2(C(=O)OCC)CCCC=C12	nt	nt	nt	5.0	nt
O=C1Nc2ccccc2C1=Nc1cccc([N+](=O)[O-])c1	1.4	-1.3	0.0	4.9	8.6
CC(C)C[C@@H]1COc2cc(NCCCN3CCOCC3)ccc2S(=O)(=O)N1	nt	nt	nt	7.4	nt
CCOC(=O)N1CCN(C(=O)c2cccc(S(=O)(=O)Nc3ccc(F)cc3)c2)CC1	nt	nt	nt	-4.1	nt
c1ccc(-c2c[nH]c3ccc(OCc4ccc5ccccc5n4)c(-c4ccccc4)c23)cc1	nt	nt	nt	-8.1	nt
COc1ccc(OC)c(C2CC(=O)N3CN(c4cccc(Cl)c4)CSC3=C2C#N)c1 (centres undefined)	80.5*	3.5	1.8	11.5	1.1
O=[N+]([O-])c1cc(Cl)c(O)c2ncccc12	38.3	nt	nt	1.3	nt
COc1ccc(C2CC(c3cccs3)=NN2C(=O)c2ccccc2)cc1OC (centres undefined)	8.3	0.2	1.4	4.8	-6.0
Nc1nc2c(ncn2[C@@H]2O[C@H](C(=O)NCCCc3ccccc3)[C@@H](O)[C@H]2O)c(=O)[nH]1	nt	nt	nt	4.2	nt
CC(C)NC[C@H](O)c1ccc(O)c(O)c1	-5.6	-1.1	-0.2	6.8	9.0
Cc1sc2ncnc(SCc3ccc(C(=O)O)cc3)c2c1C	8.1	-1.6	-0.6	6.8	-12.0
Cc1ccc(NC(=O)CC(=O)Nc2ccc(C)c(C)c2)cc1C	12.1	5.0	1.1	-11.6	-2.0
CC(=O)Nc1ccc(NC(=O)CC2Nc3cccc4cccc(c34)NC2=O)cc1 (centres undefined)	96.3*	-0.3	-0.6	12.7	28.1
CCN(CC)CCCN=C1N[C@@H](c2cccc(F)c2)C(C(=O)OC)=C(C)N1Cc1ccccc1	9.2	nt	nt	0.7	nt
COCc1cc(=O)n2[nH]c(-c3ccsc3-n3c(C)ccc3C)cc2n1	8.3	3.7	1.4	5.1	27.6
COc1ccc2cc1Oc1ccc(cc1)CC1c3c(cc(OC)c4c3Oc3cc5c(cc3O4)CCNC5C2)CCN1C (centres undefined)	41.1*	1.4	4.0	nt	-10.7
CCCC(C)c1nnc(NC(=O)COc2ccc3c(c2)OCO3)s1 (centres undefined)	12.3	16.5*	-6.5	-10.4	-13.1
NS(=O)(=O)c1cc(C(=O)NC2CCSc3ccccc32)ccc1Cl (centres undefined)	3.9	2.2	2.1	73.3*	-115.4
O=C1/C(=C/c2ccco2)CCc2ccccc21	-11.7	-0.4	1.1	5.0	2.5
O=C(CCCCCNC(=O)c1ccccc1)N=Nc1c(O)[nH]c2c(Br)cc(Br)cc12	19.0	-3.8	3.2	nt	56.8*
